HIF activator: HIF pathway transcriptional activation | activation, % at 7.5 µM (by protocol) | 300,000 compounds, 0.32% hits | U2OS HRE-luciferase reporter, luminescence; normalized: DMSO 0%, desferrioxamine 100% | AID 1910;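 active = mean activation of at least 10% of the iron chelator positive control signal, with at least half of replicates also reaching 10%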
NR2E3 ag-1: agonists of human nuclear receptor NR2E3; GST-NR2E3/biotin-RetCOR TR-FRET, 1536-well; 320,000 compounds, 0.12% hits; Q9Y5X4; inhibition of corepressor binding, % at 4.78 µM;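 active = percent inhibition above the cutoff of mean plus 3 SD of all tested compounds, set per screening campaign, cut at about 20% in these data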
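Material: NR2E3–RetCOR corepressor complex / Incubation: Compound–protein incubation for 5 h at 4 °C / Dosing: compound at 4.8 µM, single dose / Detection: time-resolved FRET / Benchmarks: high control biotin, low control 0.6% DMSO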
EBV LMP1 NFkB: Epstein-Barr LMP1 NF-kappaB reporter inhibition. LMP1-induced NF-kappaB luciferase reporter cells, luminescence. inhibition, % at 12.5 µM. 350,000 compounds, 0.69% hits. AID 504558; in the data active = inhibition above about 41%
NR2E3 ag-2: human photoreceptor-specific nuclear receptor agonism; CHO-S Gal4-NCOR/VP16-NR2E3 two-hybrid, luciferase; inhibition of corepressor binding, % at 3.98 µM; 360,000 compounds, 0.35% hits; AID 602229;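 active = inhibition above the mean of all tested compounds plus 3 SD, cut at about 70% in these data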;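 also: higher means lower luciferase signal from less NR2E3 corepressor binding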
TROY signal inh: inhibitors of TROY-dependent NF-kB signaling. Q293 LMP1-TROYcd NF-kB luciferase reporter, 4 h. inhibition, % at 10 µM. 360,000 compounds, 0.98% hits;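 active = compounds whose plate-normalised and pattern-corrected inhibition of the luciferase reporter signal at the single screening dose is 50% or more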
NR2E3 agonist cf: NR2E3 (human) agonism, confirmation; shares compounds with NR2E3 ag-1; 360 compounds, 39% hits; cell-free NR2E3 corepressor release, TR-FRET, 5 h; AID 2379; activation (reported as inhibition), % at 3.98 µM; in the data active = activation above about 20%
PPARg-NCOR2 ctr: releases PPARgamma from NCOR2 in NR2E3 counter-screen | shares compounds with NR2E3 ag-1 | TR-FRET PPARg-NCOR2 coregulator interaction, biochemical | inhibition, % at 3.98 µM | 360 compounds, 45% hits | AID 504787; in the data active = inhibition above about 20%
Numbers stand for hits; - = inactive; . = no result shown. A selection: hits, their analogues and other compounds. The true share with any hit is near 2%.

SMILES | HIF activator | NR2E3 ag-1 | EBV LMP1 NFkB | NR2E3 ag-2 | TROY signal inh | NR2E3 agonist cf | PPARg-NCOR2 ctr
Cc1cc(OCCN2CCOCC2)ccc1C(C)C | - | - | - | - | - | . | .
Cc1ccc(-c2nnc(N3CCN(c4ccccn4)CC3)c3ccccc23)cc1 | - | - | - | - | 54 | . | .
Cc1ccc([C@H]2C(C(=O)O)=CC[C@@H](c3ccc(C)cc3)N2S(=O)(=O)c2ccccc2C)cc1 | . | . | - | - | - | . | .
Cc1nc(-c2ccc(NC(=O)/C=C\C(=O)O)cc2)cs1 | - | - | - | - | 61 | . | .
CNc1c(C(=O)O)ccc2c1C(=O)c1ccccc1C2=O | - | - | - | - | - | . | .
O=C(Nc1ccc2oc(-c3ccncc3)nc2c1)c1ccc2c(c1)OCCO2 | - | - | - | - | - | . | .
COC(=O)c1ccc(CN2CCc3ccccc32)cc1 | - | - | - | - | - | . | .
COc1cc(OC)cc(C(=O)NCCSC2CCCCC2)c1 | - | - | - | - | - | . | .
CCc1cccc(NC(=O)Cn2c(=O)c3cccn3c3ccccc32)c1 | - | 26.1 | - | - | - | - | -
CN(C(=O)c1ccc(NC(=O)Cc2ccc(NC(=O)C3CCN(C(=O)C4CCCC4)CC3)cc2)cc1)C1CC1 | . | 25 | - | - | - | - | -
O=C(CCc1ccccc1)N=C1SC2CS(=O)(=O)CC2N1Cc1ccccc1 (stereo not drawn) | - | - | - | - | - | . | .
Cc1c(Br)c(=O)oc2c(C)c(O)ccc12 | - | 21.4 | - | - | 54.1 | - | -
N#Cc1c(NC(=O)c2ccc(Br)o2)n(-c2ccccc2)c2nc3ccccc3nc12 | - | 24 | - | - | - | 38 | 54
C[C@H]1CN([C@@H](C)CO)C(=O)CCCn2nncc2CO[C@H]1CN(C)C(=O)c1ccncc1 | . | . | - | - | - | . | .
Cc1cc(C)c(Cn2c(=O)n(CCCC(=O)NCc3ccco3)c(=O)c3sccc32)c(C)c1 | - | 27 | - | - | - | - | -
Cn1cc(Cl)c(-c2n[nH]c(=S)n2-c2ccc(F)cc2)n1 | - | 20.3 | - | - | - | - | -
Cc1ccc(NC(=O)CCCCCC2NC(=O)NC2C)cc1 (stereo not drawn) | - | 87 | - | - | - | 90 | 92
Cc1c(Cl)c(-c2n[nH]c(=S)n2-c2ccc(F)cc2)nn1C | - | 20.8 | - | - | - | - | -
CN(C)C1(CNC(=O)Nc2ccccc2)CCCCC1 | - | - | 42.5 | - | - | . | .
O=C(NCCCN1CCN(c2ccccc2F)CC1)Nc1ccc(F)cc1 | - | - | - | - | - | . | .
CS(=O)(=O)N1CCc2cc(-c3csc(NC(=O)C(c4ccccc4)c4ccccc4)n3)ccc21 | - | - | - | - | - | . | .
CC(=O)c1sccc1NC(=O)c1ccccc1C(=O)O | - | 34 | - | - | - | 23 | -
Cc1ccc(O)c(C2=Nc3ccccc3N=C(c3ccco3)C2)c1 | - | 30.5 | - | - | - | - | -
CCc1c(C(=O)O)[nH]c2ccc(Br)cc12 | - | 43.5 | - | - | - | 40.7 | 30.2
Oc1c(N=Nc2ccc(F)cc2)ccc2ccccc12 | - | - | - | - | - | . | .
SMILES | HIF activator | NR2E3 ag-1 | EBV LMP1 NFkB | NR2E3 ag-2 | TROY signal inh | NR2E3 agonist cf | PPARg-NCOR2 ctr
O=C(C1=C(O)C(=O)N(CC2CCCO2)C1c1ccc(Cl)cc1Cl)c1ccco1 (stereo not drawn) | - | 29.6 | - | - | - | 24.0 | 25.2
O=C1NCC(Nc2ccccc2Cl)C(=O)N1 (stereo not drawn) | . | . | - | - | - | . | .
Cc1cc(NC(=O)CSc2nnc(NCc3ccco3)s2)no1 | . | - | - | - | - | . | .
COc1ccc(S(=O)(=O)NC(=O)C2(C)CCN2C(=O)C2CC2)cc1 (stereo not drawn) | . | . | . | - | - | . | .
N#CC1=C2SCN(Cc3ccccc3)CN2C(=O)CC1c1cccs1 (stereo not drawn) | - | 22.4 | - | - | - | - | -
Cc1ccc(C(=O)C2=C(O)C(=O)N(Cc3cccnc3)C2c2ccc(Cl)c(Cl)c2)o1 (stereo not drawn) | - | 31.9 | - | - | - | 23.1 | 20.4
CCOC(=O)Cc1csc(-n2sc3ccccc3c2=O)n1 | - | 32 | - | - | - | - | 22
COCCNC(=O)c1cc(-c2ccccn2)nc2ccc(S(=O)(=O)N3CCC(C)CC3)cc12 | - | 20 | - | - | - | - | -
COc1ccc(NC(=O)C(=O)NNC(=O)C(C)Oc2ccc(Cl)cc2Cl)cc1 (stereo not drawn) | - | - | - | - | - | . | .
COc1ccc(C(CNC(=O)COc2cccc(C(F)(F)F)c2)N2CCCC2)cc1 (stereo not drawn) | . | 31.6 | - | - | - | - | -
CCOC1=C2[C@H](c3ccccc3)N(S(=O)(=O)c3ccc(C)cc3)[C@H](C(C)C)[C@H]2n2c(=O)n(-c3ccccc3)c(=O)n2C1 | . | . | . | - | - | . | .
O=C(COc1ccc(Br)cc1)NNC(=O)c1cc(S(=O)(=O)N2CCOCC2)ccc1Cl | . | . | - | - | - | . | .
COc1cccc(CNC(=O)COC(=O)/C(C#N)=C/c2ccc(N(C)C)cc2)c1 | . | 30.7 | - | - | - | 36.0 | 35.5
CCOC(=O)c1sc(Nc2ccccc2Cl)nc1C | - | - | - | - | - | . | .
CC(=O)NC(CCS(C)(=O)=O)C(=O)Nc1ccc(Cl)c(Cl)c1 (stereo not drawn) | - | 20 | 55 | - | - | - | -
Cc1cc(SCc2cc(=O)n3ccsc3n2)nc2ccccc12 | - | - | - | - | - | . | .
CC1(C)CC(NS(=O)(=O)c2ccc(F)cc2)CC(C)(C)N1 | - | - | 43 | - | - | . | .
Cc1ccc(C(=O)C2=C(O)C(=O)N(Cc3ccco3)C2c2cccc(Cl)c2)o1 (stereo not drawn) | - | 31 | - | - | - | - | -
Cn1nc(C(=O)N2CCC(C(N)=O)CC2)c2c1-c1ccccc1SC2 | - | 27 | - | - | - | - | -
C=CCc1c(C)nc(SC)nc1Nc1ccc(C)cc1 | - | 25 | - | - | - | - | -
COc1cc2oc(=O)c(Br)c(C)c2c(OC)c1OC | . | 20 | - | - | - | - | -
CC(=O)Nc1ccc(S(=O)(=O)N(C)CC(=O)OC(C)C(=O)NC2CCCC2)cc1 (stereo not drawn) | - | - | - | - | - | . | .
COc1ccccc1NC(=O)N1CCC(NC(=O)C2CCCCC2)CC1 | - | 32 | - | - | - | - | -
CN(C)C(=O)c1cccc(COc2ccc(N3C(N)=NC(N)=NC3(C)C)cc2Cl)c1 | . | . | - | - | - | . | .
CC1=NN(Cc2ccccc2)C(=O)C1 | - | 19.6 | - | - | - | - | -
Cc1ccc(C(=O)C2=C(O)C(=O)N(Cc3ccco3)C2c2cccc(Br)c2)o1 (stereo not drawn) | - | 31 | - | - | - | - | -
N/C(=N\OC(=O)COc1ccc2ccccc2c1Br)c1cccnc1 | - | 21.4 | . | . | . | - | -

Screens (PubChem)
